Test results: ChEMBL document CHEMBL1146069, “Photodynamic efficiency of diethylene glycol-linked glycoconjugated porphyrins in human retinoblastoma cells” (J Med Chem, 2006); call rule not given here

Legend:
B16 [1] = test: Survival of mouse B16 cells at 2 uM irradiated with 514 nM light at the fluence of 5 J/cm2 after 4 hrs; format: functional; details: B16, light or radiation study, read-out: LD50 (the source's name)
Procedure, shortened: (§1)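 Adherent cells (human HT29 colorectal adenocarcinoma; murine B16 melanoma) seeded at 10^5 cells/mL. Dye added from a DMSO stock and incubated 4 h in DMEM with 2% FCS in the dark. Irradiation at 514 nm, 5 J/cm2, in the same dye-containing medium. Survival measured by MTT colorimetric assay.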

Y79 [2] = test: Survival of human Y79 cells at 2 uM irradiated with 514 nM light at the fluence of 1 J/cm2 after 4 hrs; format: functional; details: Y79, light or radiation study, read-out: LD50 (the source's name)
Procedure, shortened: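 Y79 retinoblastoma cells (ATCC, suspension in COON's medium with 20% FCS) plated at 2 × 10^5 cells/mL in COON's with 2% FCS. Dye added from a 5 mg/mL DMSO stock, incubated 4 h in the dark, then cells centrifuged, washed and resuspended in fresh complete medium. Ar+ laser irradiation at 514 nm, 1 J/cm2. MTT viability read 24 h later at 570/640 nm.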

HT-29 [3] = test: Survival of human HT29 cells at 2 uM irradiated with 514 nM light at the fluence of 5 J/cm2 after 4 hrs; format: functional; details: HT-29, light or radiation study, read-out: LD50 (the source's name); procedure, shortened: as §1
Y79 [4] = test: Cellular uptake in human Y79 cells relative to unglycosylated TPP(p-DegOH)3; format: ADME, cell-based
[5] = Partition coefficient of the compound, log P; format: physicochemical; details: octanol/water
Y79 [6] = test: Toxicity against human Y79 cells at 2 uM after 4 hrs in dark; format: cell-based; details: y79, 4 h
Procedure, shortened: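 Y79 cells were plated at 2 × 10^5 cells/mL in COON's medium with 2% FCS. They were exposed to 2 µM dye (DMSO stock diluted in medium) for 4 h in the dark, then centrifuged, washed and resuspended in fresh complete medium with no irradiation. Survival fraction was measured by MTT at 570/640 nm.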

HT-29 [7] = test: Cellular uptake in human HT29 cells relative to unglycosylated TPP(p-DegOH)3; format: ADME, cell-based
B16 [8] = test: Cellular uptake in mouse B16 cells relative to unglycosylated TPP(p-DegOH)3; format: ADME, cell-based

Row | SMILES | CC50 (B16 [1]) [nM] | CC50 (Y79 [2]) [nM] | CC50 (HT-29 [3]) [nM] | Ratio (Y79 [4]) | logP [5] | Activity (Y79 [6]) | Ratio (HT-29 [7]) | Ratio (B16 [8])
1 | OC[C@H]1O[C@H](OCCOCCOc2ccc(-c3c4nc(c(-c5ccccc5)c5ccc([nH]5)c(-c5ccc(OCCOCCO[C@H]6O[C@H](CO)[C@H](O)[C@@H](O)[C@H]6O)cc5)c5ccc([nH]5)c(-c5ccc(OCCOCCO[C@H]6O[C@H](CO)[C@H](O)[C@@H](O)[C@H]6O)cc5)c5nc3C=C5)C=C4)cc2)[C@H](O)[C@H](O)[C@H]1O | 100 | 50 | 820 | 2 | 0.5 | Not Active | 1.8 | –
2 | OC[C@H]1O[C@@H](OCCOCCOc2ccc(-c3c4nc(c(-c5ccccc5)c5ccc([nH]5)c(-c5ccc(OCCOCCO[C@@H]6O[C@H](CO)[C@H](O)[C@@H](O)[C@H]6O)cc5)c5ccc([nH]5)c(-c5ccc(OCCOCCO[C@@H]6O[C@H](CO)[C@H](O)[C@@H](O)[C@H]6O)cc5)c5nc3C=C5)C=C4)cc2)[C@H](O)[C@H](O)[C@H]1O | 680 | 600 | 250 | 3.7 | 0.23 | Not Active | 4.4 | 4
3 | OC[C@H]1O[C@H](OCCOCCOc2ccc(-c3c4nc(c(-c5ccccc5)c5ccc([nH]5)c(-c5ccc(OCCOCCO[C@H]6O[C@H](CO)[C@@H](O)[C@H](O)[C@@H]6O)cc5)c5ccc([nH]5)c(-c5ccc(OCCOCCO[C@H]6O[C@H](CO)[C@@H](O)[C@H](O)[C@@H]6O)cc5)c5nc3C=C5)C=C4)cc2)[C@@H](O)[C@@H](O)[C@@H]1O | 430 | 350 | 350 | 4.9 | 0.02 | Not Active | 5 | 6.5
4 | OCCOCCOc1ccc(-c2c3nc(c(-c4ccccc4)c4ccc([nH]4)c(-c4ccc(OCCOCCO)cc4)c4ccc([nH]4)c(-c4ccc(OCCOCCO)cc4)c4nc2C=C4)C=C3)cc1 | – | > 2000 | – | 1 | > 2 | Not Active | 1 | 1
5 | OC[C@H]1O[C@@H](SCCOCCOc2ccc(-c3c4nc(c(-c5ccccc5)c5ccc([nH]5)c(-c5ccc(OCCOCCS[C@@H]6O[C@H](CO)[C@H](O)[C@@H](O)[C@H]6O)cc5)c5ccc([nH]5)c(-c5ccc(OCCOCCS[C@@H]6O[C@H](CO)[C@H](O)[C@@H](O)[C@H]6O)cc5)c5nc3C=C5)C=C4)cc2)[C@H](O)[C@H](O)[C@H]1O | 2000 | 600 | 820 | 3.5 | -0.07 | Not Active | 3 | 2.7
6 | OC[C@H]1O[C@H](OCCOc2ccc(-c3c4nc(c(-c5ccccc5)c5ccc([nH]5)c(-c5ccc(OCCO[C@H]6O[C@H](CO)[C@@H](O)[C@@H](O)[C@@H]6O)cc5)c5ccc([nH]5)c(-c5ccc(OCCO[C@H]6O[C@H](CO)[C@@H](O)[C@H](O)[C@@H]6O)cc5)c5nc3C=C5)C=C4)cc2)[C@@H](O)[C@@H](O)[C@@H]1O | 850 | 600 | 440 | 1.6 | 0.78 | Not Active | 1.7 | 1.8
7 | OC[C@H]1O[C@H](SCCOCCOc2ccc(-c3c4nc(c(-c5ccccc5)c5ccc([nH]5)c(-c5ccc(OCCOCCS[C@H]6O[C@H](CO)[C@@H](O)[C@H](O)[C@@H]6O)cc5)c5ccc([nH]5)c(-c5ccc(OCCOCCS[C@H]6O[C@H](CO)[C@@H](O)[C@H](O)[C@@H]6O)cc5)c5nc3C=C5)C=C4)cc2)[C@@H](O)[C@@H](O)[C@@H]1O | 2000 | 650 | > 2000 | 1.4 | 0.46 | Not Active | 1.2 | 1.3
